We go through one compound from ChEMBL document CHEMBL2176900, “Design and synthesis of a novel series of bicyclic heterocycles as potent γ-secretase modulators” (J Med Chem, 2012).

Structures are written as SMILES. The source made the active and inactive calls. The calls are words filed in the database; no cut-off is given here.

The subject of series [1] is Rattus norvegicus. Description: Antialzheimer activity in Sprague-Dawley rat assessed as amyloid beta 42 level in CSF at 10 mg/kg, po at 7 hrs by ELISA relative to control. It counts as functional. Summed up:
(§1)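 Male Sprague-Dawley rats (180-220 g), fasted overnight, were given 10 mg/kg by gastric intubation as a 5 mg/mL suspension in 0.5% methocellulose. At 2, 4, 7 and 25 h, 50 μL CSF was taken from the cisterna magna under isoflurane, then brain was collected. Aβ37/38/40/42 were measured by MesoScale Discovery sandwich immunoassays. Results are mean % change versus T = 0 h, n = 5.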
For orientation: An ELISA detects its analyte on a solid surface through an enzyme-linked reagent.

Series [2] has as its system Rattus norvegicus. Description: Antialzheimer activity in Sprague-Dawley rat assessed as amyloid beta 40 level in CSF at 10 mg/kg, po at 2 hrs by ELISA relative to control. In kind it is functional. Summed up:
as §1

Series [3] in a line: Thermodynamic solubility in buffer at pH 4. In kind it is physicochemical. The conditions noted are these: read-out: Therm_solubility. Put shortly: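 Thermodynamic solubility was measured in pH 4.0 and pH 7.4 buffers, 0.01 N HCl, and fasted-state and fed-state simulated intestinal fluids (FaSSIF, FeSSIF). Results are in […].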
The test system of series [4] is Rattus norvegicus. The series can be described thus: Antialzheimer activity in Sprague-Dawley rat assessed as amyloid beta 38 level in CSF at 10 mg/kg, po at 25 hrs by ELISA relative to control. It counts as functional. Summed up: as §1
Series [5] concerns Mus musculus. The series can be described thus: Antialzheimer activity in CD1 mouse assessed as amyloid beta 38 level in brain at 30 mg/kg, po at 4 hrs by ELISA relative to control. It counts as functional. Put shortly: (§2)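 Male CD1 SPF mice, fasted overnight, got a single oral dose of 10 or 30 mg/kg. At each time point the right brain hemisphere was homogenized in 0.4% DEA/50 mM NaCl with protease inhibitors and spun at 221300g for 50 min. The supernatant was neutralized with Tris-HCl pH 6.8. Aβ38 or Aβ42 was read by sandwich ELISA with a fluorogenic peroxidase substrate (ex 320/em 420 nm). Results are mean % change versus T = 0 h, n = 4.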

For series [6], the target named is T1, Neuromedin-K receptor (Homo sapiens) (UniProt P29371).
T1 sequence (whole entry): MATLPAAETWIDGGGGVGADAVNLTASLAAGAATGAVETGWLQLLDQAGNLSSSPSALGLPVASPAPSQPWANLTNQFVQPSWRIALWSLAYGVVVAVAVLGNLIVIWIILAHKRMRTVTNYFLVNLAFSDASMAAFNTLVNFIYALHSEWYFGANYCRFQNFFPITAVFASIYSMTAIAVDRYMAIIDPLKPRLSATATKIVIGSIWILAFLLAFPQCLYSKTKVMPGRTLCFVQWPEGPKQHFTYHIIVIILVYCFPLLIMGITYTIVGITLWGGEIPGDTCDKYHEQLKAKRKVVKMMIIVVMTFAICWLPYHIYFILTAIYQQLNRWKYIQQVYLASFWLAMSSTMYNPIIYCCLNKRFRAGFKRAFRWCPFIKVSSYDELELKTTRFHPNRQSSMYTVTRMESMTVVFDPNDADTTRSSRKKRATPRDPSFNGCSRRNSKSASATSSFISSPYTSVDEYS
The series can be described thus: Inhibition of NK3 receptor at 10 uM.

A short description of series [7]: Lipophilicity, log P of the compound. In kind it is physicochemical. The settings on record: octanol/water.
Series [8] deals with Canis familiaris. Description: Antialzheimer activity in beagle dog assessed as amyloid beta 40 level in cerebrospinal fluid at 20 mg/kg, po at 4 hrs by ELISA relative to control.
In series [9] the test system is Rattus norvegicus. The series can be described thus: Antialzheimer activity in Sprague-Dawley rat assessed as amyloid beta 38 level in brain at 10 mg/kg, po at 25 hrs by ELISA relative to control. In kind it is functional. Put shortly:
as §1

Series [10] in a line: Plasma concentration in CD1 mouse at 30 mg/kg, po at 24 hrs by LC-MS/MS analysis. In kind it is ADME, organism-based. The arrangement: dose 30 mg/kg, route oral. Put shortly:
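Mice received a single 10 or 30 mg/kg oral dose. Plasma was sampled at several time points up to 48 h, with EDTA plasma obtained by centrifugation at 1900g, 10 min, 4 °C. Compound was quantified by LC-MS/MS, n = 4.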

For series [11], the system named is Rattus norvegicus. Description: Antialzheimer activity in Sprague-Dawley rat assessed as amyloid beta 38 level in CSF at 10 mg/kg, po at 4 hrs by ELISA relative to control. It counts as functional. Summed up: as §1
Series [12] relates to Mus musculus. Description: Antialzheimer activity in CD1 mouse assessed as amyloid beta 42 level in brain at 30 mg/kg, po at 4 hrs by ELISA relative to control. In kind it is functional. Summed up: as §2
The subject of series [13] is Rattus norvegicus. The series can be described thus: Antialzheimer activity in Sprague-Dawley rat assessed as amyloid beta 38 level in brain at 10 mg/kg, po at 2 hrs by ELISA relative to control. In kind it is functional. Put shortly:
as §1

The target in series [14] is Gamma-secretase. Description: Modulation of gamma-secretase in human SK-N-BE(2) cells expressing wild type APP 695 assessed as reduction in amyloid beta 42 level after overnight incubation by sandwich immunoassay. It counts as cell-based. Summed up:
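SK-N-BE(2) cells carrying wild-type APP695, plated at 10⁴ cells/well in Ultraculture with glutamine, NEAA, penicillin/streptomycin plus test compound at a range of concentrations. Incubated overnight at 37 °C, 5% CO₂. Supernatant Aβ42 measured by AlphaLisa sandwich immunoassay (JRF/cAβ42/26 capture, biotinylated JRF/AβN/25). IC50 derived from % of maximal Aβ42 without compound. Mean of at least three determinations.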

The subject of series [15] is Mus musculus. The series can be described thus: Reduction in total amyloid beta level in CD1 mouse at 30 mg/kg, po at 4 hrs by ELISA relative to control. It counts as functional, organism-based. The arrangement: dose 30 mg/kg. Put shortly: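 Overnight-fasted male CD1 Swiss SPF mice were given a single oral dose as a suspension in 20% Captisol in water. Brains were taken at 4 h and the right hemisphere homogenized in 0.4% DEA/50 mM NaCl with protease inhibitors, then spun at 221300g for 50 min. The neutralized supernatant was read by Aβtotal ELISA (capture JRF/rAβ/2, biotinylated 4G8, streptavidin-peroxidase, QuantaBlu, ex 320/em 420 nm). Values are % change versus untreated animals, n ≥ 6.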

Series [16] in a line: Drug uptake in CD1 mouse brain at 30 mg/kg, po at 4 hrs by LC-MS/MS analysis. The conditions noted are these: read-out: Drug uptake. It counts as ADME, organism-based. Also on record: dose 30 mg/kg, route oral. Summed up: (§3)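 Overnight-fasted male CD1 mice received one oral dose (10 or 30 mg/kg) in 20% Captisol. After sacrifice, the left brain hemisphere was stored at −18 °C. Compound level was quantified by a qualified LC-MS/MS method, alongside EDTA plasma spun at 1900g, 4 °C. n = 4 per time point.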

Series [17] has as its system Rattus norvegicus. Description: Antialzheimer activity in Sprague-Dawley rat assessed as amyloid beta 37 level in brain at 10 mg/kg, po at 2 hrs by ELISA relative to control. In kind it is functional. Put shortly: as §1
For series [18], the system named is Rattus norvegicus. The series can be described thus: Antialzheimer activity in Sprague-Dawley rat assessed as amyloid beta 37 level in CSF at 10 mg/kg, po at 2 hrs by ELISA relative to control. In kind it is functional. Put shortly: as §1
Series [19] concerns Rattus norvegicus. Description: Antialzheimer activity in Sprague-Dawley rat assessed as amyloid beta 42 level in CSF at 10 mg/kg, po at 4 hrs by ELISA relative to control. It counts as functional. Put shortly:
as §1

A short description of series [20]: Drug uptake in CD1 mouse brain at 10 mg/kg, po at 8 hrs by LC-MS/MS analysis. In kind it is ADME, organism-based. The arrangement: dose 10 mg/kg, route oral. The settings on record: read-out: Drug uptake. Put shortly:
as §3

Series [21] addresses Cytochrome P450 2C19 (Homo sapiens, UniProt P33261). The series can be described thus: Inhibition of CYP2C19 in human liver microsomes using S-mephenytoin as substrate. In kind it is ADME, Microsome.

Chain of Cytochrome P450 2C19 (P33261 whole entry): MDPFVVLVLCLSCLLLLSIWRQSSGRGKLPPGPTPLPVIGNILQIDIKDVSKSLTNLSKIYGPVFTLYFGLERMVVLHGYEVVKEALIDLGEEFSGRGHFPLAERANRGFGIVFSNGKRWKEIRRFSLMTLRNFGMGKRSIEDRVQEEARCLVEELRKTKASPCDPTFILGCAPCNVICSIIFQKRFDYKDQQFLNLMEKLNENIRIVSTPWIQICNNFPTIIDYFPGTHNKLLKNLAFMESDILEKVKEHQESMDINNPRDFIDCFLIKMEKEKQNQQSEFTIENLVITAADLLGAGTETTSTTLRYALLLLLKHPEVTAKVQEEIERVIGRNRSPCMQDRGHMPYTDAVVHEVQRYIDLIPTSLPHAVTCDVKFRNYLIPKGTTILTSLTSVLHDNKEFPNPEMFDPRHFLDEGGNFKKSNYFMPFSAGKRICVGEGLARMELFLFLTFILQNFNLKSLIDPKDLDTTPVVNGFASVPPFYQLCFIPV

For `COc1nc(Nc2cccc3c2nc(-c2ccc(F)cc2)n3C)ccc1-n1cnc(C)c1`, the Activity in [1] is given as 57%; in [2], 60%; in [4] it was 110%; in series [5], 165%; in [8], 89%; in [9], 105%. Further, the Activity is reported as 179% in series [11]; 35% in [12]; 149% in [13]; 502% in series [17]; 735% in series [18]; 66% in series [19]. The solubility thermodynamic in [3] is < 1 µg/mL. Moreover, the inhibition in [6] stood at 71%. This compound also yielded a lipophilicity (logP) in series [7] of 5.25. Moreover, the concentration at 24 h in series [10] amounted to 310 nM. Besides, the IC50 in series [14] is 16 nM; in series [21], 3.5 µM. The result in series [15] was inactive. The concentration at 4 h in [16] amounted to 21.9 µM. In addition, the concentration at 8 h in series [20] was 1900 nM.

As a reminder, the inhibition is how much of the control response was suppressed. What is called logP is a log measure of how a compound divides between an organic and an aqueous phase. A higher logP goes with higher lipophilicity. In general, IC50 refers to the point on the concentration scale where inhibition reaches its midpoint.
